Rad51 HR inh: Rad51 (human) homologous recombination inhibition; Q06609; inhibition, % at 10 µM; hRad51 DNA strand exchange, fluorescence dequenching; 200,000 compounds, 0.085% hits; AID 1385;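 active = inhibition above 40% at the single screening dose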
Target sequence (Q06609 whole entry, looked up): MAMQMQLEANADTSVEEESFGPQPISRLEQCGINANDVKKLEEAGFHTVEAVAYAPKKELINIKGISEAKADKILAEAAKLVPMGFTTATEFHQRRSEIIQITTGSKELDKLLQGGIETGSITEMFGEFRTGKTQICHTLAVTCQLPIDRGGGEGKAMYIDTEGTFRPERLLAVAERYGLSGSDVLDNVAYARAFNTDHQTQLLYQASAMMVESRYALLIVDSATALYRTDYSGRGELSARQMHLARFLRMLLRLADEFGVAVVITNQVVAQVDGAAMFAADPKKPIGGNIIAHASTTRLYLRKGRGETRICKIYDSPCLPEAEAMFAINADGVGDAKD
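material = hRad51 filaments on single-stranded DNA | reagent = Donor/quencher-labelled 47-bp dsDNA substrate | compound = 10 µM final, single point | schedule = strand-exchange reaction 15 min at room temperature | measured by = fluorescein emission 520 nm, excitation 485 nm | read-out basis = % inhibition versus plate control and blank means | benchmarks = plate controls and plate blanks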
WT yeast gro inh: growth inhibition of WT yeast, mitochondrial fusion screen; mitochondrial fusion phenotypic screen, WT strain; inhibition, % at 10 µM; 190,000 compounds, 2.1% hits; AID 1362; in the data active = inhibition above about 58%; tested in S. cerevisiae
Calpain2 inh: inhibitors of pig calpain II. purified calpain II, fluorogenic peptide substrate, 30 min. inhibition, % at 16 µM. 220,000 compounds, 0.37% hits. AID 1236;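 active = inhibition above about 50%, limit read from the data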
PMI activator: activators of human phosphomannose isomerase; purified human PMI, coupled resazurin fluorescence, 20 min; active compounds read high; 1 = vehicle control, 0 substrate-free wells; activation factor at 20 µM; 190,000 compounds, 0.005% hits;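 active = activation factor of 2 or more at 20 µM, relative to plate controls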
Target sequence (P34949 whole entry, looked up): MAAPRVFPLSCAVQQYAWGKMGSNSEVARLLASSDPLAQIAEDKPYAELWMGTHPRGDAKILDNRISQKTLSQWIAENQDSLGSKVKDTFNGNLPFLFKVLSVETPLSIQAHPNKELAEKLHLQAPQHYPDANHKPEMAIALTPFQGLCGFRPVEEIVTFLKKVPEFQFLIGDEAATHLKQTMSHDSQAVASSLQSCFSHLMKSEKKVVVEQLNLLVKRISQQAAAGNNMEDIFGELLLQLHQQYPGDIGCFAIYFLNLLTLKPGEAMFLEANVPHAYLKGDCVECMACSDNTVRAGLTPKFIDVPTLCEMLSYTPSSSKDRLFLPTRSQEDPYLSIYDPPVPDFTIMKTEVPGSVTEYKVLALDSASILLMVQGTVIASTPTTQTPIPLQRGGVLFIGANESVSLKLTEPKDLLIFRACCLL
PMI act hi M6P: activators of human phosphomannose isomerase at near-saturating mannose 6-phosphate | coupled PMI enzyme assay, resazurin fluorescence, 20 min; active compounds read high; 1 = untreated enzyme, 0 = substrate-free blank | activation factor at 20 µM | 190,000 compounds, 0.34% hits | P34949;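 active = activation factor of 2 or more at 20 µM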
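Test system: Human PMI in coupled enzyme assay | Input: 15 ng/mL PMI | Medium: HEPES-buffered pH 7.4 with magnesium and detergent | Compound: One concentration, 20 µM, in 1% DMSO | Incubation: Enzyme reaction with compound 20 min at room temperature | Detection: Diaphorase-driven resazurin-to-resorufin fluorescence, excitation 544, emission 590 nm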
L major viab: reduces viability of Leishmania major promastigotes | 200,000 compounds, 9% hits | resazurin fluorescence viability | AID 1063 | inhibition, % at 10 µM; in the data active = inhibition above about 50%;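 note: promastigotes grown with compound for 44 hours at 28 °C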
L major 1uM: L. major promastigote growth inhibition, 1 uM repeat | shares compounds with L major viab | resazurin fluorescence, 48 h | inhibition, % at 1 µM | 1,100 compounds, 13% hits | AID 1258;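 active = inhibition above about 50% in both repeat tests, limit read from the data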
Hits are given with their value; 0 = inactive; - = no result shown. Hits are enriched below; roughly 9.8% of the tested compounds scored in any of these assays.

SMILES | Rad51 HR inh | WT yeast gro inh | Calpain2 inh | PMI activator | PMI act hi M6P | L major viab | L major 1uM
Cc1cc(C(=O)NC(Cc2ccccc2)C(=O)O)c(C)o1 (stereo not drawn) | 0 | - | 0 | - | - | - | -
CCOC(=O)C1CCN(C(=S)Nc2cc(OC)c(OC)cc2C(=O)OC)CC1 | 0 | 0 | 0 | 0 | 0 | 61 | 0
[O-][N+]1=c2ccc(Nc3ccccc3)cc2=NC12CCCCC2 | 0 | 0 | 0 | 0 | 0 | 100.4 | 66.1
COc1ccc(C2N(c3ccc(C)cc3)CCN2c2ccc(C)cc2)cc1O | 0 | 0 | 0 | 0 | 0 | 0 | -
O=S(=O)(CCN(CCS(=O)(=O)C(F)(F)F)CC1CCCO1)C(F)(F)F (stereo not drawn) | 0 | 0 | 0 | 0 | 0 | 100.2 | 0
Cc1cccc(NC(=S)N2CCN(Cc3ccccc3)CC2)c1C | 0 | 0 | 0 | 0 | 0 | 0 | -
CC(=O)N1CCCC1(C(=O)O)c1ccccc1 (stereo not drawn) | 0 | - | 0 | - | - | - | -
CCN(CC)c1ccc(NC(=O)c2ccc(Br)o2)c(C)c1 | 0 | 0 | 0 | 0 | 0 | 57.2 | 0
O=c1[nH]c(-c2ccc(Cl)cc2)nc(=S)[nH]1 | 0 | - | 0 | - | - | - | -
COc1ccc(/C(C)=N/OCC(=O)N2CC3(C)CC2CC(C)(C)C3)cc1 (stereo not drawn) | 0 | 0 | 0 | 0 | 0 | 63 | 0
CCn1c(C)c(P(c2ccccc2)c2ccccc2)[n+]2ccccc12 | 0 | 0 | 0 | 0 | 0 | 94 | 0
COc1cccc(/C=N/NC(=O)c2ccc(-c3ccccc3)cc2)c1O | 0 | 0 | 0 | 0 | 0 | 100 | 0
COc1ccccc1NC(=O)Cc1noc(CSc2n[nH]c(N)n2)n1 | 0 | 0 | 0 | 0 | 0 | 0 | -
CC(C)Cn1nc(NC(=O)C2CCCO2)c2cc3ccccc3nc21 (stereo not drawn) | - | 0 | - | 0 | 0 | 62.8 | 0
CCn1c(=O)c(C(=O)NCc2ccc(OC)c(OC)c2)c(O)c2ccccc21 | 0 | 0 | 0 | 0 | 0 | 84 | 0
Cc1nn(CC(=O)Nc2ccc3c(c2)nc(CCN2CCCCC2)n3C)c(=O)c2ccccc12 | 0 | 0 | 0 | 0 | 0 | 0 | -
CCCN(CC1CC1)C(=S)Nc1ccc(Oc2ccccc2)cc1 | 0 | 0 | 0 | 0 | 0 | 0 | -
CCOc1ccc(N(C(=O)c2cnsn2)C(C(=O)NC2CCCCC2)c2ccncc2)cc1 (stereo not drawn) | 0 | 0 | 0 | 0 | 0 | 76 | 0
C=CCn1cn[nH]c1=S | 0 | 0 | 0 | 0 | 0 | 0 | -
N=c1c(-c2nc3ccccc3[nH]2)cc(C(=O)c2cccs2)nn1-c1ccc(Cl)cc1 | 0 | - | - | - | - | 91 | 0
Cc1ccccc1-c1cc2c(nn1)-c1ccccc1C2=O | 0 | 0 | 0 | 2 | 2.5 | 93 | 0
C/C(=N\O)C(=O)C(CN1CCCCC1)CN1CCCCC1 | 0 | 0 | 0 | 0 | 0 | 78 | 0
CCN(CC)C(=S)SSC(=S)N(CC)CC | 0 | 0 | 0 | 0 | 0 | 100 | 98
FC(F)(F)c1ccc(C2NCCc3sccc32)cc1 (stereo not drawn) | 0 | 0 | 0 | 0 | 0 | 93.4 | 0
Cc1nc2ccc(NC(=O)COc3cccc(F)c3)cc2s1 | 0 | 0 | 0 | 0 | 0 | 0 | -
SMILES | Rad51 HR inh | WT yeast gro inh | Calpain2 inh | PMI activator | PMI act hi M6P | L major viab | L major 1uM
CC(=O)c1cccc(S(=O)(=O)N2CCN(c3nc4cc(C)cc(C)c4cc3C#N)CC2)c1 | - | 0 | 0 | 0 | 0 | 50 | 0
COc1ccccc1NC(=O)c1ccc(NC(=O)CN(C)Cc2ccccc2F)cc1 | 0 | 0 | 0 | 0 | 0 | 0 | -
O=[N+]([O-])c1ccc(O)c2ncccc12 | 0 | 0 | 0 | 0 | 0 | 96 | 0
CCCCNCCCOc1cccc(Cl)c1 | 0 | 0 | 0 | 0 | 0 | 93.7 | 0
S=C(Nc1ccc(Oc2ccc(NC(=S)NC3CCCCC3)cc2)cc1)NC1CCCCC1 | - | 0 | 0 | 0 | 0 | 58 | 0
C/C(=N\NC(=O)c1c[nH]c2ccccc12)c1ccc(C)o1 | 0 | 0 | 0 | 0 | 0 | 54 | 0
O=c1[nH][nH]c(=O)n1-c1ccccc1 | - | 0 | 0 | 0 | 0 | 0 | -
O=C(C1CCCCC1)N1CCN(c2ccnc3cc(Cl)ccc23)CC1 | 0 | - | 0 | - | - | - | -
Cn1cc(NC(=O)Nc2ccc(C(F)(F)F)cc2)c(C(F)(F)F)n1 | 0 | - | 0 | - | - | - | -
Cc1ccc(S(=O)(=O)c2ccc(NN)cc2)cc1 | 0 | 0 | 0 | 0 | 2.5 | 97 | 0
c1ccc(Sc2cccc3ccccc23)c(CNC2=NCCN2)c1 | 0 | 0 | 0 | 0 | 0 | 99 | 0
CCOC(=O)c1cnc2ccc(C)cc2c1Sc1ccc(F)cc1 | - | 0 | 0 | 0 | 0 | 70 | 0
Cc1nn(-c2ccccc2)c(C)c1/C=N/NC(=O)CSc1nnc(SCc2ccc(Cl)cc2)s1 | 0 | 0 | 0 | 0 | 0 | 0 | -
O=C(c1ccco1)N1N=C(c2ccc(Br)cc2)CC1(O)C(F)(F)F (stereo not drawn) | 0 | 0 | 0 | 0 | 0 | 0 | -
CCOc1cc(/C=N/NC(=O)C(=O)N2CCCC2)ccc1O | 0 | 0 | 0 | 0 | 0 | 0 | -
COc1ccc2c3c(cccc13)NN=C2C | - | - | - | - | - | 101 | 98
Cn1c2ccccc2n2c(=O)c(Cl)c(-c3ccccc3)c(C#N)c12 | 0 | 0 | 0 | 0 | 0 | 62 | 0
Cc1cccc(Nc2nc(N3CCN(C)CC3)nc(N)c2[N+](=O)[O-])c1 | 0 | 0 | 0 | 0 | 0 | 96.0 | 0
COC(=O)N/N=C(\C)c1ccc(Br)cc1 | 0 | 0 | 0 | 0 | 0 | 0 | -
Fc1cccc(CSc2ccc3nnc(-c4cccnc4)n3n2)c1 | 0 | 0 | 0 | 0 | 0 | 0 | -
OC1(c2ccc(F)cc2)CCN(Cc2ccccc2)C1 (stereo not drawn) | 0 | 0 | 0 | 0 | 0 | 88 | 0
CCN1CCCC1CNC(=O)c1ccc(N2CCOCC2)c(NS(=O)(=O)c2ccc(OC)cc2)c1 (stereo not drawn) | 0 | 0 | 0 | 0 | 0 | 0 | -
CCOC(=O)Nc1ccc2c(c1)N(C(=O)N1CCN(C)CC1)c1ccccc1S2 | 0 | 0 | 0 | 0 | 0 | 84 | 0
Cc1csc(NC(=O)C2CCN(S(=O)(=O)c3cccs3)CC2)n1 | 0 | 0 | 0 | 0 | 0 | 0 | -
CCOC(=O)C(C)On1c(-c2cccc(Cl)c2)nc2ccc([N+](=O)[O-])cc21 (stereo not drawn) | 0 | 0 | 0 | 0 | 2 | 95 | 0
SMILES | Rad51 HR inh | WT yeast gro inh | Calpain2 inh | PMI activator | PMI act hi M6P | L major viab | L major 1uM
COC(=O)C1=C(C(=O)OC)[C@@H]2N(C)c3ccccc3[C@@]23C[C@@H](CO)N=C3N1 | 0 | - | - | - | - | - | -
c1ccc(Cn2nc(-c3ccccc3)nc2-c2ccccc2)cc1 | 0 | 0 | 0 | 0 | 0 | 94 | 0
COc1ccc(C2CC(c3cccc(OC)c3)n3nc(N)nc3N2)cc1 (stereo not drawn) | 0 | 0 | 0 | 0 | 0 | 0 | -
COc1ccc(NC(=O)COC(=O)c2ccc(S(=O)(=O)N(C)c3ccccc3OC)cc2)c(OC)c1 | 0 | 0 | 0 | 0 | 0 | 99 | 0
CC(NC(=O)Cc1ccc([N+](=O)[O-])cc1)c1ccc2c(c1)OCO2 (stereo not drawn) | - | - | 0 | - | - | - | -
COc1ccc(C(N)CCc2ccc(C)o2)cc1 (stereo not drawn) | - | 0 | 0 | 0 | 0 | 54 | 0

From PubChem BioAssay
